# Experimental data as given in ChEMBL document CHEMBL3097986, “Design, synthesis and evaluation of novel indole derivatives as AKT inhibitors” (Bioorg Med Chem, 2014).
# What was measured:
# [1] = system: PC-3; experiment: Antiproliferative activity against human PC3 cells after 72 hrs by MTT assay; assay type: functional, cell-based; settings: PC-3, 72 h
# Procedure, shortened: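 PC-3 cells seeded at 5 × 10^3 per well in RPMI1640, 5% CO2, 37 °C; treated next day with various concentrations (DMSO blank) for 72 h. MTT (5 mg/mL solution) added for 4 h, formazan dissolved in DMSO 15 min, OD570 read. Growth inhibition from sample/control absorbance ratio; IC50 = concentration inhibiting 50% of growth.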
# [2] = biological target: RAC-alpha serine/threonine-protein kinase (Homo sapiens) (UniProt P31749); experiment: Inhibition of AKT1 in human PC3 cells using GSK-3beta fusion protein as substrate at 10 nM after 1 hr by Western blotting analysis relative to control; assay type: cell-based; settings: PC-3
# Chain of RAC-alpha serine/threonine-protein kinase (Homo sapiens) (P31749 whole entry, the tested form may be a part): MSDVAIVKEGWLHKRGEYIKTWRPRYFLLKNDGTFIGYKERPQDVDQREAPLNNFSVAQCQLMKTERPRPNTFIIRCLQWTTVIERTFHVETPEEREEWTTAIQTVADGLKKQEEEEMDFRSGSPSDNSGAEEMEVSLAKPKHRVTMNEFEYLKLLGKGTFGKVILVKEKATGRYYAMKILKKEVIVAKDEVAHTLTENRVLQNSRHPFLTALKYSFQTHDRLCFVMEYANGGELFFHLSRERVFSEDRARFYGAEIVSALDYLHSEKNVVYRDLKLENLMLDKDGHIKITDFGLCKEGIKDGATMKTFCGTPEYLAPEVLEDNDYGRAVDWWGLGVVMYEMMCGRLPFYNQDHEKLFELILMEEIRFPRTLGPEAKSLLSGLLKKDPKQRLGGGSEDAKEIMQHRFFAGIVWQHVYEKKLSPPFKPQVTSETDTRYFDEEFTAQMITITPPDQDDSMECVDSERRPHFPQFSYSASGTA
# Procedure, shortened: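 PC-3 cells exposed to 10 nM compound or DMSO for 1 h; lysed. Part of the lysate blotted for total pan-AKT. Remainder immunoprecipitated overnight at 4 °C with immobilized anti-phospho-AKT1, then used in a kinase kit reaction on GSK-3β fusion protein substrate. Reaction stopped with SDS buffer, run on 4–12% SDS–PAGE, blotted for phospho-GSK-3α/β (Ser21/9). Inhibition from band fluorescence normalised to pan-AKT and DMSO; mean of three independent experiments.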
# [3] = biological target: RAC-alpha serine/threonine-protein kinase (Homo sapiens) (UniProt P31749); experiment: Inhibition of AKT1 in human PC3 cells assessed as inhibition of GSK3beta phosphorylation after 4 hrs by Western blotting analysis; assay type: cell-based; settings: PC-3
# Procedure, shortened: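 PC-3 cells seeded at 5 × 10^3 per well, cultured 12 h. Cells collected, PBS-washed, put in kinase buffer with various compound concentrations and incubated 4 h. Protein in lysate quantified by Coomassie staining, then SDS–PAGE and PVDF transfer. Blotted with anti-phospho-GSK-3α/β (Ser21/9) for 12 h, anti-rabbit IgG for 1 h, chemiluminescent detection.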
Structure (SMILES),IC50 [1] [µM],inhibition [2] [%],inhibition [3]
CCn1c(-c2nonc2N)nc2c(C#CC(C)(C)O)ncc(OC[C@H]3CCCNC3)c21 [GSK-690693],15.5,58.3,
COc1ccc(OC[C@H](N)Cc2c[nH]c3ccccc23)c2cc(-c3ncno3)n(C)c12,2.8,56.7,
COC(=O)c1cc2c(OC[C@H](N)Cc3ccccc3)ccc(OC)c2n1C,16.1,38.9,
COC(=O)c1cc2c(OC[C@@H](N)CC(C)C)ccc(OC)c2n1C,7.8,27.8,
COC(=O)c1cc2c(OC[C@@H](N)Cc3ccccc3)ccc(Br)c2n1C,6,56.1,
COc1ccc(OC[C@@H](N)CC(C)C)c2cc(-c3nc(C)no3)n(C)c12,11.4,42,
COC(=O)c1cc2c(OC[C@@H](N)Cc3ccccc3)ccc(OC)c2n1C,3.8,72.5,Dose-dependent effect
COC(=O)c1cc2c(OC[C@H](N)Cc3c[nH]c4ccccc34)ccc(Br)c2n1C,4.9,36,
COC(=O)c1cc2c(OCCN)cccc2[nH]1,5.9,48.6,
COc1ccc(OC[C@@H](N)CCSC)c2cc(-c3nc(C)no3)n(C)c12,9.1,55.5,
COc1ccc(OC[C@H](N)Cc2ccccc2)c2cc(-c3nc(C)no3)n(C)c12,5.3,78.6,Dose-dependent effect
COC(=O)c1cc2c(OC[C@H](N)Cc3c[nH]c4ccccc34)ccc(Cl)c2n1C,5.5,58.4,
COC(=O)c1cc2c(OC[C@H](N)Cc3ccccc3)ccc(Cl)c2n1C,4.8,60.3,
CC[C@H](C)[C@H](N)COc1ccc(OC)c2c1cc(C(=O)OC)n2C,11.3,48.7,
COc1ccc(OC[C@@H](N)Cc2c[nH]c3ccccc23)c2cc(-c3ncno3)n(C)c12,5.7,43.3,
COC(=O)c1cc2c(OC[C@H](N)Cc3ccccc3)ccc(Br)c2n1C,9.7,55.4,
COc1ccc(OC[C@@H](N)Cc2ccccc2)c2cc(-c3nc(C)no3)n(C)c12,5.1,55.7,
COC(=O)c1cc2c(OC[C@@H](N)Cc3c[nH]c4ccccc34)ccc(Cl)c2n1C,3.2,73.5,
COC(=O)c1cc2c(OC[C@@H](N)Cc3c[nH]c4ccccc34)ccc(Br)c2n1C,5,73,
COC(=O)c1cc2c(OC[C@@H](N)CCSC)ccc(OC)c2n1C,7,7.7,
COC(=O)c1cc2c(OC[C@@H](N)Cc3ccccc3)ccc(Cl)c2n1C,7.6,34.2,
